Bioassay records from PubChem BioAssay.
Compounds with a hit are over-represented: about 4.6% of the library has one in this group of screens.
NCF1 inh = p47phox (human) inhibition; P14598; p47phox/p22phox peptide binding, fluorescence polarization, 2 h; AID 1274; hit rate 0.53% among 220,000; inhibition, % at 24.7 µM;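 active means inhibition above about 30%, limit read from the data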;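 further: 0% = p47phox with labelled peptide and 100% = labelled peptide alone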
Target sequence (P14598 whole entry, looked up): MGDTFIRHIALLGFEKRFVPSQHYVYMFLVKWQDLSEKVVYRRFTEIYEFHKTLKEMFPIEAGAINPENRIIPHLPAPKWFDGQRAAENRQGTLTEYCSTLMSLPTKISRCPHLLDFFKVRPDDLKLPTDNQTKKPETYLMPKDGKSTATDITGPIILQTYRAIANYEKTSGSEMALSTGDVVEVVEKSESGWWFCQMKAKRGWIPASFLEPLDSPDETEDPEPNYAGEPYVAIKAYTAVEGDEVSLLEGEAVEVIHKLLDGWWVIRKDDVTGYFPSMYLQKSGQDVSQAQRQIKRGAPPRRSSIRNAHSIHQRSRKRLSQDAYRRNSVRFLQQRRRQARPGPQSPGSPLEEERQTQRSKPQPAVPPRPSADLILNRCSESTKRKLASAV
RAM network inh = blocks the yeast RAM network. S. cerevisiae dse1pr::URA3 reporter, 5-FOA growth OD615, 2 d; analog-sensitive cbk1-as2 kinase mutant strain. inhibition, % at 50 µM. hit rate 1.8% among 190,000. AID 868;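 active means inhibition above a set limit, 3 SD over mean compound inhibition, cut at about 8.4% in these data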;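 further: 0% = DMSO-only wells with no growth and 100% = 10 µM 1-NA-PP1 full growth; inhibition rescues growth on 5-FOA so higher OD means more RAM inhibition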
Arbovirus anti = antivirals against arbovirus infection; arbovirus infection cell-based antiviral screen; hit rate 0.37% among 200,000; inhibition, % at 10 µM; in the data active means inhibition above about 30%
WT yeast gro inh = growth inhibition of WT yeast, mitochondrial fusion screen; mitochondrial fusion phenotypic screen, WT strain; inhibition, % at 10 µM; hit rate 2.1% among 190,000; AID 1362; in the data active means inhibition above about 58%; tested in S. cerevisiae
Hck-Nef inh = human Hck-Nef kinase inhibition; P08631; Recombinant Hck-YEEI plus Nef, Z-Lyte FRET kinase assay; inhibition, % at 20 µM; hit rate 0.68% among 220,000;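 active means Hck-Nef kinase inhibition above about 50%, limit read from the data; inactive means inhibition below that limit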;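 further: 0% = DMSO with Hck plus Nef and 100% = Hck alone without Nef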
Biofilm kill mix = mixtures killing C. albicans biofilm | C. albicans biofilm persisters + clotrimazole, fluorescence viability; primary screen in compound mixtures of four per well | inhibition, % at 7.6 µM | hit rate 0.02% among 120,000;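 active means inhibition above 30.3% in the primary screen of four-compound pools, then above 30% when the compound was retested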;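 further: compounds exposed to preformed 24 h biofilms for 48 h; 0% = untreated biofilm control and 100% = clotrimazole plus chlorhexidine kill blank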
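Probe or stimulus – Clotrimazole 50 µg/mL co-treatment · System – C. albicans biofilms · Schedule – 24 h biofilm formation, then 48 h compound exposure, 37 °C · Evaluation – percent inhibition of biofilm viability · Technique – 2-h Alamar Blue fluorescence, 535/590 nm excitation/emission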
Hck Nef conf = confirmation of Hck-Nef kinase inhibitors. shares compounds with Hck-Nef inh. Recombinant Hck-YEEI:Nef, Z-Lyte FRET kinase assay. hit rate 28% among 1,300. calls only at 10 µM;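 active means average inhibition of at least 50%, with Z-scores no higher than 3 in both the phospho-tyrosine peptide and fluorescence counterscreens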
An asterisk follows results filed as active; i = inactive; . = not tested or not shown; + = active, no number.

SMILES	NCF1 inh	RAM network inh	Arbovirus anti	WT yeast gro inh	Hck-Nef inh	Biofilm kill mix	Hck Nef conf
CCOc1ccc(NC(=O)Cn2nnc(-c3ccccc3NC(=O)c3cccs3)n2)cc1	-4	8.4*	-16	14	25	.	.
c1ccc(-c2nc(NCc3cccnc3)c3oc4ccccc4c3n2)cc1	-45	2	-22	72*	2	.	.
CCC(Sc1nc2n[nH]c(C)c2c(=N)n1-c1cc(Cl)ccc1C)C(=O)N1CCOCC1 (centres undefined)	-4	7	-5	-16	6	.	.
CCOC(=O)c1csc(NC(=O)c2ccc(C#N)cc2)n1	-21	1	6	3	18	2	.
CCC(C)NS(=O)(=O)c1ccc(NS(=O)(=O)c2ccc(F)cc2)cc1 (centres undefined)	8	0	13	8	0	.	.
COc1ccc(NC(=S)N2CCN(CCN3C(=O)c4cccc5cccc(c45)C3=O)CC2)cc1	-2	5	-4	4	129*	-4	i
c1coc(CN(Cc2ccco2)c2ncnc3c2oc2ccccc23)c1	-9	3	-14	53	14	6	.
O=C(c1ccc2c(c1)C(=O)N(CCCO)C2=O)c1ccc2c(c1)C(=O)N(CCCO)C2=O	1	1	2	6	-6	.	.
Cc1cc(C)c(S(=O)(=O)NC(CC(=O)O)c2cccc([N+](=O)[O-])c2)c(C)c1 (centres undefined)	0	-1	9	0	-4	5	.
O=C(N=C1N=C2C=CC=CN2Cc2ccccc21)c1ccc(S(=O)(=O)N2CCOCC2)cc1	-6	2	12	-14	23	-6	.
CCOC(=O)c1cc2c(=O)n3cccc(C)c3nc2n(CC2CCCO2)c1=NC(C)=O (centres undefined)	.	.	.	.	74*	.	i
Cc1ccc(Cn2ncc3c(N4CCN(C5CCCC5)CC4)ncnc32)cc1	3	1	-12	20	16	13	.
COc1cccc(NC(=O)C(NC2CCCC2)c2ccccc2)c1 (centres undefined)	-13	0	-6	-16	-1	.	.
O=C(CSc1nnc(-c2ccccc2)o1)NC1CCS(=O)(=O)C1 (centres undefined)	1	1	-5	-4	-1	16	.
Fc1cccc(/C=N/Nc2ccccn2)c1	-1	0	0	2	26	13	.
Cc1cc(C(C)(C)C)cc(S(=O)(=O)Nc2ccc(O)c(C(=O)O)c2)c1C	-12	0	17	0	2	.	.
CCCCSc1nc2c(cc1C#N)CCC2	-9	4	-4	22	6	.	.
COc1ccc(/C=c2\s/c(=C\C(=O)C(C)(C)C)[nH]c2=O)cc1O	-18	.	.	.	71*	57	+
COc1ccc(/C=N/Nc2cn[nH]c(=O)c2Cl)cc1	10	2	7	-15	72*	8	+
FC(F)(F)c1nnc2c(Sc3ccccc3)nc3ccc(Cl)cc3n12	-14	2	-27	-19	2	.	.
O=C(Nc1ccc2nc3n(c(=O)c2c1)CCCC3)c1cccc([N+](=O)[O-])c1	-21	8.8*	-16	11	1	12	.
O=C(CSc1nc2ccccc2n1Cc1ccc(Cl)cc1)N/N=C/c1ccc(C(=O)O)cc1	-5	7	-5	3	37	7	.
COc1ccc(C(=O)NC(=S)NCc2cccnc2)cc1[N+](=O)[O-]	-1	2	1	-4	1	10	.
C=CCN(CC=C)C(=O)c1cc(Cl)ccc1[N+](=O)[O-]	-12	-1	2	3	64*	18	i
CC(=O)OCC1=C(C(=O)O)N2C(=O)C(NC(=O)CCn3nc(C(F)(F)F)c(Br)c3C3CC3)C2SC1 (centres undefined)	-16	0	0	-2	60*	8	i
SMILES	NCF1 inh	RAM network inh	Arbovirus anti	WT yeast gro inh	Hck-Nef inh	Biofilm kill mix	Hck Nef conf
CC1(C)CC(=O)c2cnc(NC(=O)CCc3ccccc3)nc2C1	-3	4	11	-4	1	.	.
COc1cc2[nH]c(=S)n(Cc3cccs3)c(=O)c2cc1OC	2	2	-14	0	59*	12	i
Cc1nn(-c2ccccc2)c(N2CCCC2)c1/C=N/Nc1ccc(S(=O)(=O)Nc2ccccc2)cc1[N+](=O)[O-]	-2	9.0*	-16	2	4	-3	.
COc1cc(-c2cc(=O)c3c(O)c(OC)c(OC)c(O)c3o2)ccc1O	-17	-1	-2	3	67*	19	+
C=CCn1c(=O)c(C(=O)Nc2ccccc2S(N)(=O)=O)c(O)c2ccccc21	-11	1	8	3	16	4	.
COc1cc(Nc2ncnc(N)n2)cc(OC)c1	-6	.	.	.	62*	14	+
O=C(CC12CC3CC(CC(C3)C1)C2)NC(=S)NCc1ccccc1	-5	9.4*	-2	23	2	11	.
CC(=O)n1nc(-c2ccccc2)nc1NCc1ccc(F)cc1	-18	-1	-2	-8	1	.	.
CCN1CCN(Cc2c(O)c(Cl)cc3c(C)cc(=O)oc23)CC1	-26	1	1	-3	149*	.	.
O=C(Nc1ccc2c(c1)OCO2)c1ccccc1SCC(=O)N1CCCC1	9	0	8	65*	9	.	.
CC(O)C(NS(=O)(=O)c1ccc(Cl)cc1)C(=O)OCC(=O)N1CCN(c2ccccc2)CC1 (centres undefined)	-36	7	-3	-2	3	11	.
N#Cc1c(NC(=O)CN2CCN(S(=O)(=O)c3ccc4c(c3)OCCO4)CC2)sc2c1CCC2	-51	3	-3	-8	53*	.	i
COc1ccc(C(=O)O/N=C(\N)Cc2ccc(Cl)c(Cl)c2)cc1OC	-15	-1	-30	94*	3	15	.
CCOC(=O)c1[nH]ncc1CN1CCN(Cc2ccccc2)C(CCO)C1 (centres undefined)	8	3	0	-14	1	17	.
CCN1C(=O)/C(=C\c2ccc(-c3ccc([N+](=O)[O-])cc3OC)o2)SC1=Nc1cccc(C(=O)O)c1	-12	4	3	15	70*	17	i
CCOc1ccc(-n2c(N)c(C(=O)NCc3ccco3)c3nc4ccccc4nc32)cc1	-19	1	7	-12	53*	.	i
COc1cccc(N2CC(C(=O)Nc3nnc(SCC(=O)Nc4cc(C)on4)s3)CC2=O)c1 (centres undefined)	.	3	-2	-4	52*	7	+
Fc1ccccc1/C=N/Nc1ncnc2nc[nH]c12	6	0	-7	5	56*	-4	+
CCOC(=O)c1c(N)sc(-c2ccccc2)c1C	14	-3	-5	12	1	-7	.
Brc1ccc2c(c1)C(c1cccs1)=NNC(c1cccnc1)=N2	-9	3	-4	.	-1	.	.
O=C(NC(=S)Nc1cccc(Cl)c1N1CCCCC1)c1cccs1	-3	9.4*	-25	44	1	.	.
Cc1ccc(NC(=O)c2cc(N3C(=O)C=CC3=O)ccc2N2CCOCC2)cc1Cl	11	-2	14	66*	-5	9	.
O=C1C(Oc2ccccc2)C(c2cccs2)N1Cc1ccc2c(c1)OCO2 (centres undefined)	-5	2	-9	-23	0	.	.
Cc1cc(C(=O)N/N=C/c2ccc([N+](=O)[O-])o2)c(C)o1	56*	.	.	.	6	21	.
COc1cc(/C=C2\SC(=O)N(c3ccccc3Cl)C2=O)cc([N+](=O)[O-])c1O	-2	1	4	83*	21	35	.
COc1ccc(NC(=O)N2CCCC(c3nc(-c4ccc(OC)cc4)no3)C2)cc1 (centres undefined)	2	1	1	5	34	29	.
